4 compounds from ChEMBL document CHEMBL4118021, “Studies of TAK1-centered polypharmacology with novel covalent TAK1 inhibitors” (Bioorg Med Chem, 2017) can be followed below.

Data set [1] concerns the target T1, Mitogen-activated protein kinase kinase kinase 7 (Homo sapiens) (UniProt O43318).
T1 sequence (whole entry): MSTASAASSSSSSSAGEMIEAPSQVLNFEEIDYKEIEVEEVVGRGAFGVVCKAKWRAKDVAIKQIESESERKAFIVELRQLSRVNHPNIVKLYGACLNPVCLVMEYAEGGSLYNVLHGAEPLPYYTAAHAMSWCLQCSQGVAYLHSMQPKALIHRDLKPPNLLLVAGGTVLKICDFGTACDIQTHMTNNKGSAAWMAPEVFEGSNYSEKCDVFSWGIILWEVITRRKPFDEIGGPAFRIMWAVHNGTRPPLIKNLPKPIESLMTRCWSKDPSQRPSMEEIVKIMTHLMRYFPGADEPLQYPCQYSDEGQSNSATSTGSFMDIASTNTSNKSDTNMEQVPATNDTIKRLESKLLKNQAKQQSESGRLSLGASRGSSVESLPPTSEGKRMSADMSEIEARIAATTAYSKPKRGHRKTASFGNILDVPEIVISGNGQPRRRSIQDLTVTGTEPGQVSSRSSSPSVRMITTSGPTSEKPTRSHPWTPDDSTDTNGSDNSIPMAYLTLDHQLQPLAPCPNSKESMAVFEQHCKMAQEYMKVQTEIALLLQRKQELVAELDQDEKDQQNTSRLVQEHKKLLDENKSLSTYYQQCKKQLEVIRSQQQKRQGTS
The data set is described as follows: Inhibition of TAK1 in RA patient-derived synovial fibroblasts assessed as inhibition of poly(I:C)-induced cytokine secretion at 3 uM preincubated for 3 hrs followed by poly(I:C) stimulation measured after 18 hrs by sandwich immunoassay. In a few lines:
(§1)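 Primary RA synovial fibroblasts (donor RA2159) seeded 1000 cells/well and grown ~24 h at 37 °C, 5% CO2. Starved overnight in basal medium, then ~4 h in basal medium with 0.1% BSA. Two adjacent wells pooled per replicate, in biological duplicate. Supernatants diluted 1:3 and run on Luminex 27-plex/21-plex sandwich immunoassays for 48 analytes, with spiked-ligand and mock-supernatant background controls.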

In another data set the test system is PANC-1. The data set is described as follows: Antiproliferative activity against human PANC1 cells harboring KRAS G12D mutant after 72 hrs by CellTiter-Glo assay. Format: functional, cell-based. The conditions noted are these: PANC-1, 72 h.
For data set [2], the system named is BaF3. The data set is described as follows: Antiproliferative activity against mouse BA/F3 cells harboring KRAS G12D mutant after 72 hrs by CellTiter-Glo assay. The conditions noted are these: BaF3, 72 h. Format: functional, cell-based. A general note: Cellular ATP, detected with luciferase, serves as a proxy for viable cell number.
Data set [3] relates to BaF3. Briefly: Antiproliferative activity against mouse BA/F3 cells harboring NRAS G12D mutant after 72 hrs by CellTiter-Glo assay. The data set is classed as functional, cell-based. The settings on record: BaF3, 72 h. A digest of the protocol:
(§2)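 Ba/F3 parental or RAS-transformed cells were seeded at 1000 viable cells/well, without or with IL-3 as the line states, at 37 °C and 5% CO2. After 4 h, nine four-fold serial dilutions were added in triplicate (final 0.5–30,000 nM, 0.3% DMSO). DMSO wells served as 100% viability.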

In data set [4] the target is T2, Mitogen-activated protein kinase kinase kinase 7 (Homo sapiens, UniProt O43318).
T2 sequence (O43318 whole entry): T1 sequence (whole entry)
Briefly: Inhibition of TAK1 (unknown origin) by LanthaScreen assay. In general terms: In TR-FRET formats the signal depends on donor and acceptor labels being close together.

Another data set has as its system SK-CO-1. Briefly: Antiproliferative activity against human SKCO1 cells harboring KRAS G12V mutant after 72 hrs by CellTiter-Glo assay. The data set is classed as functional, cell-based. The conditions noted are these: SK-CO-1, 72 h.
The test system of data set [5] is BaF3. Briefly: Antiproliferative activity against mouse BA/F3 cells harboring NRAS G12D mutant after 72 hrs in presence of IL-3 by CellTiter-Glo assay. The data set is classed as functional, cell-based. The conditions noted are these: BaF3, 72 h. A digest of the protocol: as §2
In data set [6] the target is T1, Mitogen-activated protein kinase kinase kinase 7 (Homo sapiens). Briefly: Inhibition of TAK1 in RA patient-derived synovial fibroblasts assessed as inhibition of IL-1alpha-induced cytokine secretion at 3 uM preincubated for 3 hrs followed by IL-1alpha stimulation measured after 18 hrs by sandwich immunoassay. In a few lines: as §1
Data set [7] concerns BaF3. The data set is described as follows: Antiproliferative activity against mouse BA/F3 cells after 72 hrs by CellTiter-Glo assay. The data set is classed as cell-based. The settings on record: BaF3, 72 h.
The target in data set [8] is Receptor-type tyrosine-protein kinase FLT3 (Homo sapiens, UniProt P36888). The data set is described as follows: Inhibition of FLT3 (unknown origin).
The test system of a further data set is U-937. Briefly: Antiproliferative activity against human U937 cells at […] to […] nM after 72 hrs by CellTiter-Glo assay. Format: functional, cell-based.
The test system of the next data set is SW-620. The data set is described as follows: Antiproliferative activity against human SW620 cells harboring KRAS G12V mutant after 72 hrs by CellTiter-Glo assay. The data set is classed as functional, cell-based. The conditions noted are these: SW-620, 72 h.
Data set [9] has as its system BaF3. The data set is described as follows: Antiproliferative activity against mouse BA/F3 cells harboring KRAS G12D mutant after 72 hrs in presence of IL-3 by CellTiter-Glo assay. Format: functional, cell-based. The settings on record: BaF3, 72 h.
The nature of data set [10]: Increase in secretion of basic-FGF in TNFalpha activated RA patient-derived synovial fibroblasts at 0.6 to 3 uM preincubated for 3 hrs followed by TNFalpha stimulation measured after 18 hrs by sandwich immunoassay. The settings on record: human. In a few lines: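 Primary RA patient synovial fibroblasts (donor RA2159) were seeded at 1000 cells/well, grown about 24 h, then starved overnight and again about 4 h in basal medium with 0.1% BSA. Cells were pre-incubated 3 h with inhibitor (0.6 or 3 μM) or DMSO, then stimulated 18 h with 10 ng/mL TNFα. Paired wells were pooled, in biological duplicate. Pooled supernatants were diluted 1:3 and read on Luminex bead sandwich immunoassays, with mock-medium background and spiked-ligand controls.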

Data set [11] in a line: Antiproliferative activity against human SW156 cells harboring wild type KRAS after 72 hrs by CellTiter-Glo assay. Format: functional, cell-based.
The subject of data set [12] is NCI-H23. The data set is described as follows: Antiproliferative activity against human NCI-H23 cells harboring KRAS G12C mutant after 72 hrs by CellTiter-Glo assay. Format: functional, cell-based. In a few lines: (§3)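 NCI-H23 or NCI-H358 cells seeded at 2000 cells/well and grown 48 h before drug. Varying doses were added and cells incubated 72 h. Viability was read as CellTiter-Glo luminescence, and growth-inhibition IC50 was calculated from dose-response curves.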

The subject of a further data set is ASPC1. The data set is described as follows: Antiproliferative activity against human AsPC1 cells harboring KRAS G12D mutant after 72 hrs by CellTiter-Glo assay. Format: functional, cell-based. The conditions noted are these: ASPC1, 72 h.
In data set [13] the target is T1, Mitogen-activated protein kinase kinase kinase 7 (Homo sapiens). The data set is described as follows: Inhibition of TAK1 in RA patient-derived synovial fibroblasts assessed as inhibition of TNFalpha-induced cytokine secretion at 3 uM preincubated for 3 hrs followed by TNFalpha stimulation measured after 18 hrs by sandwich immunoassay. In a few lines:
as §1

The test system of the next data set is MOLM-14. Briefly: Antiproliferative activity against human MOLM14 cells harboring FLT3-ITD mutant at […] to […] nM after 72 hrs by CellTiter-Glo assay. Format: functional, cell-based.
Data set [14] in a line: Antiproliferative activity against human URMC6 cells harboring wild type KRAS after 72 hrs by CellTiter-Glo assay. The data set is classed as functional, cell-based.
The next data set relates to HEL. Briefly: Antiproliferative activity against human HEL cells at […] to […] nM after 72 hrs by CellTiter-Glo assay. The data set is classed as functional, cell-based.
A further data set has as its system NALM-6. The data set is described as follows: Antiproliferative activity against human NALM6 cells harboring NARS A146T mutant at […] to […] nM after 72 hrs by CellTiter-Glo assay. The data set is classed as functional, cell-based.
The subject of data set [15] is NCI-H358. Briefly: Antiproliferative activity against human NCI-H358 cells harboring KRAS G12C mutant after 72 hrs by CellTiter-Glo assay. The data set is classed as functional, cell-based. In a few lines:
as §3

In data set [16] the target is T1, Mitogen-activated protein kinase kinase kinase 7 (Homo sapiens). The data set is described as follows: Inhibition of biotin-labeled N-(2-(2-(2-(2-(4-(4-((4-((2-Acrylamidophenyl)amino)-5-chloropyrimidin-2-yl)amino)phenyl)piperazin-1-yl)ethoxy)ethoxy)ethoxy)ethyl)-5-((3aS,4S,6aR)-2-oxohexahydro-1H-thieno[3,4-d]imidazol-4-yl)pentanamide probe binding to TAK1 in human NCI-H358 cells at 10 uM after 6 hrs by immunoblot based competitive pull down assay. The data set is classed as cell-based. A digest of the protocol: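 H358 cells given 1 or 10 μM compound for 6 h, medium removed, cells rinsed twice with cold PBS and lysed in MPER buffer. Lysates incubated overnight at 4 °C with 1 μM biotinylated covalent probe, captured on streptavidin beads, and TAK1 recovery assessed by immunoblotting with anti-TAK1 antibody.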

Data set [17] has as its system NCI-H358. The data set is described as follows: Antiproliferative activity against human NCI-H358 cells harboring KRAS G12C mutant at. The data set is classed as functional, cell-based.
The test system of data set [18] is NCI-H23. The data set is described as follows: Antiproliferative activity against human NCI-H23 cells harboring KRAS G12C mutant at. Format: functional, cell-based.

Molecules are shown by their SMILES. The source made the active and inactive calls. The rule behind the calls is not given here.

Receptor-type tyrosine-protein kinase FLT3, sequence (P36888 whole entry): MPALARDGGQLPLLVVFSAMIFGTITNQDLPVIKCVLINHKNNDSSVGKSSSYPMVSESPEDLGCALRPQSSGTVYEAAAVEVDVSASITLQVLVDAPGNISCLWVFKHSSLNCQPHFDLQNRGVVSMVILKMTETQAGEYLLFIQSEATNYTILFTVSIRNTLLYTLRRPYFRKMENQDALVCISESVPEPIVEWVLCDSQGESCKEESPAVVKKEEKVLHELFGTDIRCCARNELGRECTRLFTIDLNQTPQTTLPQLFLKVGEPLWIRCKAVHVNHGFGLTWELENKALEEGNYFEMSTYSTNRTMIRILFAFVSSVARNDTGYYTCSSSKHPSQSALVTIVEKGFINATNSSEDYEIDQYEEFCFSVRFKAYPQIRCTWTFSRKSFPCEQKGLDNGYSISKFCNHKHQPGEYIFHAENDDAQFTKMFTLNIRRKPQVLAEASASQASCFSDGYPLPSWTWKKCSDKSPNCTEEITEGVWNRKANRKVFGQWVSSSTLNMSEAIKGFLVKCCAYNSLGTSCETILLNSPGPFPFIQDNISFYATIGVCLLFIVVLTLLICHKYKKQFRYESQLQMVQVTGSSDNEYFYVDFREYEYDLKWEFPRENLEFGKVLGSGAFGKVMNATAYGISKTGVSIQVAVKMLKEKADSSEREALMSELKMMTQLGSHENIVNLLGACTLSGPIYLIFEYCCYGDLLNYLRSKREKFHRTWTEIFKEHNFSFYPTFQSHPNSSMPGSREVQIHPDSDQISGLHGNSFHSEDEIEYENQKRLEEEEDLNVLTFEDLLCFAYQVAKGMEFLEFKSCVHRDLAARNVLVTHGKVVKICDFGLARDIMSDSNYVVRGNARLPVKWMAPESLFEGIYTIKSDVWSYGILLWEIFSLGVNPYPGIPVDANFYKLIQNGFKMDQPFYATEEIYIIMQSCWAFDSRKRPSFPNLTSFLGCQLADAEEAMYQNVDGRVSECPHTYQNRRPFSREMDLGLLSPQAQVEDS

As a reminder, the IC50 is the point on the concentration scale where inhibition reaches its midpoint. Turning to `C=CC(=O)Nc1ccccc1Oc1nc(Nc2ccc(N3CCN(C)CC3)cc2)ncc1Cl`, the inhibition entry in data set [1], in data set [6], in data set [13] and in [16] was “Active” each time. Also, the IC50 worked out at 1260 nM in the data set with PANC-1; 28 nM in the data set on BaF3 [2]; 10 nM in the data set with BaF3 [3]; 5.1 nM in data set [4]; 294 nM in the data set with SK-CO-1; 61 nM in the data set with BaF3 [5]. Besides, the IC50 in the data set on BaF3 [7] was determined as 274 nM; in [8], 0.63 nM; in the data set with SW-620 it was 767 nM; in the data set on BaF3 [9], 93 nM; in data set [11] it was 2880 nM; in the data set on ASPC1 it was 1850 nM. Further, in data set [14], the IC50 turned out to be 524 nM. Also, the outcome in the data set with U-937, in the data set with NCI-H23 [12], with MOLM-14 and in the data set with NCI-H358 [15] was Active. The Activity result in [10] is “Toxic”. Besides, the result with HEL and in the data set with NALM-6 was inactive.
As to `CCC(=O)Nc1ccccc1Oc1nc(Nc2ccc(N3CCN(C)CC3)cc2)ncc1Cl`, the inhibition result in [1], in data set [6], in data set [13] and in [16] was “inactive” in each case. Besides, the half-inhibitory concentration (IC50) came to 1360 nM with PANC-1; 191 nM in the data set on BaF3 [2]; 213 nM in the data set with SK-CO-1; 707 nM in the data set with SW-620; 60 nM in the data set with BaF3 [9]; 3730 nM in data set [11]. The IC50 came to 2700 nM with ASPC1 and 444 nM in data set [14].
Turning to `CN1CCN(c2ccc(Nc3ncc(Cl)c(Nc4ccccc4NC(=O)CCl)n3)cc2)CC1`, the IC50 is 31 nM in the data set with BaF3 [2]; 10 nM with BaF3 [3]; 25 nM in data set [4]; 178 nM in the data set on BaF3 [5]; 206 nM in the data set with BaF3 [7]; 376 nM with BaF3 [9]. The outcome in the data set with U-937, with NCI-H23 [12], in the data set on MOLM-14 and with NCI-H358 [15] was Active. Moreover, the outcome with HEL and in the data set with NALM-6 was inactive. For the same compound, the inhibition entry in data set [16] was “Active”.
For `N#CC[C@H](C1CCCC1)n1cc(-c2ncnc3[nH]ccc23)cn1`, the result in the data set on NCI-H358 [17] and in the data set on NCI-H23 [18] was Active.
